The target in assay [1] is Kallikrein-8 (Homo sapiens) (UniProt O60259). Briefly: Inhibition of Kallikrein-8 (unknown origin) using VPR-AMC substrate assessed as residual activity at 10 uM incubated for 15 mins prior to substrate addition measured for 2 hrs. In short, it runs like this:
(§1)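 Protease panel screen: enzyme and test inhibitor preincubated 15 min in the enzyme's reaction buffer, then substrate added. Reaction followed for 2 h, and activity was taken from the initial linear portion of the progress-curve slope. Enzyme, substrate, buffer and detection conditions for each target are given only in the paper's supporting table.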

Assay [2] addresses Kallikrein-1 (Homo sapiens) (UniProt P06870). Briefly: Inhibition of Kallikrein-1 (unknown origin) using Z-GPR-AMC substrate assessed as residual activity at 10 uM incubated for 15 mins prior to substrate addition measured for 2 hrs. In short, it runs like this:
as §1

Assay [3] has as its target Granzyme B (Homo sapiens) (UniProt P10144). Briefly: Inhibition of Granzyme B (unknown origin) using Ac-IEPD-AMC substrate assessed as residual activity at 10 uM incubated for 15 mins prior to substrate addition measured for 2 hrs. In short, it runs like this:
as §1

The target of assay [4] is Chymase (Homo sapiens) (UniProt P23946). Briefly: Inhibition of Chymase (unknown origin) using Suc-AAPF-AMC substrate assessed as residual activity at 10 uM incubated for 15 mins prior to substrate addition measured for 2 hrs. In short, it runs like this: as §1
In assay [5] the target is Dipeptidyl peptidase 9 (Homo sapiens) (UniProt Q86TI2). Briefly: Inhibition of DPP9 (unknown origin) using H-GP-AMC substrate assessed as residual activity at 10 uM incubated for 15 mins prior to substrate addition measured for 2 hrs. In short, it runs like this: as §1
The target of assay [6] is Dipeptidyl peptidase 4 (Homo sapiens) (UniProt P27487). Briefly: Inhibition of DPP4 (unknown origin) using H-GP-AMC substrate assessed as residual activity at 10 uM incubated for 15 mins prior to substrate addition measured for 2 hrs. In short, it runs like this:
as §1

A short description of assay [7]: Inhibition of human pancreatic Chymotrypsin using Suc-AAPF-pNa substrate incubated for 15 mins prior to substrate addition measured for 2 hrs. In short, it runs like this: (§2)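 Protease panel screen: enzyme and inhibitor preincubated 15 min in reaction buffer, then substrate added; reaction followed for 2 h and the initial linear part of the progress curve used for activity. Enzyme, substrate, buffer and detection details are given only in a supporting table.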

Assay [8] concerns the target Chymase (Homo sapiens, UniProt P23946). Briefly: Inhibition of Chymase (unknown origin) using Suc-AAPF-AMC substrate incubated for 15 mins prior to substrate addition measured for 2 hrs. In short, it runs like this: as §1
Assay [9] has as its target Cathepsin G (Homo sapiens, UniProt P08311). Briefly: Inhibition of Cathepsin G (unknown origin) using Suc-AAPF-AMC substrate incubated for 15 mins prior to substrate addition measured for 2 hrs. In short, it runs like this: as §1
Assay [10] addresses Cathepsin E (Homo sapiens) (UniProt P14091). Briefly: Inhibition of Cathepsin E (unknown origin) using MCA-KPILFFRLK(Dnp)-D-R-NH2 substrate assessed as residual activity at 10 uM incubated for 15 mins prior to substrate addition measured for 2 hrs. In short, it runs like this:
as §1

For assay [11], the target named is Cathepsin D (Homo sapiens) (UniProt P07339). Briefly: Inhibition of Cathepsin D (unknown origin) using MCA-KPILFFRLK(Dnp)-D-R-NH2 substrate assessed as residual activity at 10 uM incubated for 15 mins prior to substrate addition measured for 2 hrs. In short, it runs like this: as §1
Assay [12] addresses Disintegrin and metalloproteinase domain-containing protein 17 (Homo sapiens) (UniProt P78536). Briefly: Inhibition of TACE (unknown origin) using MCA-PLAQAV-Dpa-RSSSR-NH2 substrate assessed as residual activity at 10 uM incubated for 15 mins prior to substrate addition measured for 2 hrs. In short, it runs like this: as §2
Assay [13] addresses Disintegrin and metalloproteinase domain-containing protein 9 (Homo sapiens) (UniProt Q13443). Briefly: Inhibition of ADAM9 (unknown origin) using MCA-PLAQAV-Dpa-RSSSR-[…] substrate assessed as residual activity at 10 uM incubated for 15 mins prior to substrate addition measured for 2 hrs. In short, it runs like this: as §1
Assay [14] deals with Macrophage metalloelastase (Homo sapiens) (UniProt P39900). Briefly: Inhibition of MMP12 (unknown origin) using (5-FAM/QXLTM) FRET peptide substrate assessed as residual activity at 10 uM incubated for 15 mins prior to substrate addition measured for 2 hrs. In short, it runs like this:
as §1

Assay [15] deals with Cathepsin Z (Homo sapiens) (UniProt Q9UBR2). Briefly: Inhibition of Cathepsin X/Z (unknown origin) using MCA-RPPGFSAFK(Dnp) substrate assessed as residual activity at 10 uM incubated for 15 mins prior to substrate addition measured for 2 hrs. In short, it runs like this: as §1
Assay [16] concerns the target Angiotensin-converting enzyme (Homo sapiens) (UniProt P12821). Briefly: Inhibition of ACE1 (unknown origin) using MCA-RPPGFSAFK(Dnp) substrate assessed as residual activity at 10 uM incubated for 15 mins prior to substrate addition measured for 2 hrs. In short, it runs like this: as §1
The target in assay [17] is Papain (Carica papaya) (UniProt P00784). Briefly: Inhibition of papaya Papain using Z-FR-AMC substrate assessed as residual activity at 10 uM incubated for 15 mins prior to substrate addition measured for 2 hrs. In short, it runs like this: as §2
The target of assay [18] is Tryptase gamma (Homo sapiens, UniProt Q9NRR2). Briefly: Inhibition of Tryptase gamma1 (unknown origin) using Z-GPR-AMC substrate assessed as residual activity at 10 uM incubated for 15 mins prior to substrate addition measured for 2 hrs. In short, it runs like this:
as §2

Assay [19] addresses T1, Neutrophil elastase (Homo sapiens) (UniProt P08246).
T1 sequence (whole entry): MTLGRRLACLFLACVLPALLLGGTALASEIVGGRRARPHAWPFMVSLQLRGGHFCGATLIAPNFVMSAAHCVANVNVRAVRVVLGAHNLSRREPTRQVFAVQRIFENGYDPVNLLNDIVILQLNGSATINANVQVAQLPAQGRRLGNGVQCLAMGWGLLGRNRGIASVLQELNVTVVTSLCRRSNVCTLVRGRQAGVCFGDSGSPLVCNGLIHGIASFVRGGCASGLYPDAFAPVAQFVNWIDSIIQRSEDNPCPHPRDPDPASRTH
Conditions: 10 uM.

Activity calls are given as the source filed them. The rule behind the calls is not given here. Bounds are passed on as bounds.

Sequence of Disintegrin and metalloproteinase domain-containing protein 9 (Homo sapiens) (Q13443 whole entry, the tested form may be a part): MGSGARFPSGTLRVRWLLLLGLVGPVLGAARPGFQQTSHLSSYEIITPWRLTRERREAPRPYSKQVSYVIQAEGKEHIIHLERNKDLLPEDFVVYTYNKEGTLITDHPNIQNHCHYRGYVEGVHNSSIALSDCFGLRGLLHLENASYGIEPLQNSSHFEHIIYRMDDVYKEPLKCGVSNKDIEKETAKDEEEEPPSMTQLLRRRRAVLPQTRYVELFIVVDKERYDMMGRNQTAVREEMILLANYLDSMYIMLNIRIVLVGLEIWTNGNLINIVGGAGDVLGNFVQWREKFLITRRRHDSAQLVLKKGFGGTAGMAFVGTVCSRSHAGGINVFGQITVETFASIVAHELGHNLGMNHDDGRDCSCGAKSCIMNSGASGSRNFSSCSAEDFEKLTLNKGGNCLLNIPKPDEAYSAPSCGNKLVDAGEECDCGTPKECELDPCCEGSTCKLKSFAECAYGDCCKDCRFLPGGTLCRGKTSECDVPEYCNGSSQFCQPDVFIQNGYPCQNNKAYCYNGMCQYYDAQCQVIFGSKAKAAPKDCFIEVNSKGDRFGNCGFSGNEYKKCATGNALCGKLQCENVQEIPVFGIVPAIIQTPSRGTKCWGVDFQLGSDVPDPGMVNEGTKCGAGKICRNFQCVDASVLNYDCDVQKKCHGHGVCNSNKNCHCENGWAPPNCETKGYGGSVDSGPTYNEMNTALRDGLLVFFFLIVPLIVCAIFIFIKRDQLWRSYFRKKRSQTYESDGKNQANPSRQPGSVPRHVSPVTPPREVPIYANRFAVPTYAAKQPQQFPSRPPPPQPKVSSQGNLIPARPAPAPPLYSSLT
Sequence of Disintegrin and metalloproteinase domain-containing protein 17 (Homo sapiens) (P78536 whole entry, the tested form may be a part): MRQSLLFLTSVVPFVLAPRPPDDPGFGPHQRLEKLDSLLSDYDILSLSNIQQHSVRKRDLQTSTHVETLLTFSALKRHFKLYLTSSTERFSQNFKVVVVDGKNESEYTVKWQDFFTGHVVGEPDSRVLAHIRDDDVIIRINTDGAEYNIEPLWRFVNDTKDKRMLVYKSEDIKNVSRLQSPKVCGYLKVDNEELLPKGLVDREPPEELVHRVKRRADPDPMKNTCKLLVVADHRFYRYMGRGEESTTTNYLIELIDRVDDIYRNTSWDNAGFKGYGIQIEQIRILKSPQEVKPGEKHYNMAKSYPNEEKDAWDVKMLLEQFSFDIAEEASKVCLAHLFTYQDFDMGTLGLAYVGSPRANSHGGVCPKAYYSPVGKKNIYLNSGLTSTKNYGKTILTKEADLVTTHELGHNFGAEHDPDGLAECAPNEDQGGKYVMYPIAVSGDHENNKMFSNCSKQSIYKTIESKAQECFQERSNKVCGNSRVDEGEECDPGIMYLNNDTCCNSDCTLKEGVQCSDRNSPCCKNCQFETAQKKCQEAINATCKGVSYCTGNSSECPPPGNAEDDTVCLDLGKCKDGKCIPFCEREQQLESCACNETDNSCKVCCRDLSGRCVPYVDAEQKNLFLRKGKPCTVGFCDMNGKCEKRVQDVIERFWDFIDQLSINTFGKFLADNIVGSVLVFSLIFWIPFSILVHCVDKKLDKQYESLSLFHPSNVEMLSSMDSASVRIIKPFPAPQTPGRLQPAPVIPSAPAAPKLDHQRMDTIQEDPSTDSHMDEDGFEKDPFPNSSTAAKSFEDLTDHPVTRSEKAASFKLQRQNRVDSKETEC
Sequence of Tryptase gamma (Q9NRR2 38-321 limits assumed, other chains not shown): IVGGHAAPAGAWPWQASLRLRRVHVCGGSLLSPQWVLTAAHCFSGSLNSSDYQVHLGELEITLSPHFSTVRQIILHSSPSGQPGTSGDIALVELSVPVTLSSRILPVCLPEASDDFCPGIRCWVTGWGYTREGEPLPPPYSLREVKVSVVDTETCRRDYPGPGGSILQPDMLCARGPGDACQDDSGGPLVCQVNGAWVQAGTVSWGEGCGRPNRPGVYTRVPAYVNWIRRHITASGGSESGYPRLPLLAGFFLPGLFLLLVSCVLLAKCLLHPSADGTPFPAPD
Sequence of Papain (Carica papaya) (P00784 whole entry): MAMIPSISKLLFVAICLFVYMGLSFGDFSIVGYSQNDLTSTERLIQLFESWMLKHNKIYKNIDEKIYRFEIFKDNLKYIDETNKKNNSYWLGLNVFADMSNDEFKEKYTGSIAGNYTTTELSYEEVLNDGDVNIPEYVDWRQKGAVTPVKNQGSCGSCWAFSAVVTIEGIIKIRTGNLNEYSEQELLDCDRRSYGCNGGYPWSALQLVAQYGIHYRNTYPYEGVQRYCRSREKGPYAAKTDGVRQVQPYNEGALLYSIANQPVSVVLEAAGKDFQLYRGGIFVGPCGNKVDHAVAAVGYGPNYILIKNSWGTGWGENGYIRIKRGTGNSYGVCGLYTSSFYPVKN
Sequence of Kallikrein-8 (Homo sapiens) (O60259 whole entry): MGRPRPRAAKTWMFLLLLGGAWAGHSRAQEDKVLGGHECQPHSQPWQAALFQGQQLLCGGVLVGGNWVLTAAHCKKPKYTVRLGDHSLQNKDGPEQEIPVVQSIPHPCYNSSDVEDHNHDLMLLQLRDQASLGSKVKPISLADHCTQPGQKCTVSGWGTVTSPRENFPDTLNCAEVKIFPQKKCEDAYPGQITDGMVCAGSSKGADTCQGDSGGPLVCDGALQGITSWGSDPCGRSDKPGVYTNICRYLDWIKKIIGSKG
Sequence of Kallikrein-1 (Homo sapiens) (P06870 25-262 limits assumed): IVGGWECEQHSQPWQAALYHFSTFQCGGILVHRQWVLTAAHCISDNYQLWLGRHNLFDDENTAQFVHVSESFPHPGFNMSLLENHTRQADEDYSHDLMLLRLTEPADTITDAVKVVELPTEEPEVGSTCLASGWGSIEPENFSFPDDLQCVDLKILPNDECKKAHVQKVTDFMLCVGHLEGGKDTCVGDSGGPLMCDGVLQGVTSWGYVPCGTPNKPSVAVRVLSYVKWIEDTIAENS
Sequence of Dipeptidyl peptidase 4 (Homo sapiens) (P27487 whole entry, looked up): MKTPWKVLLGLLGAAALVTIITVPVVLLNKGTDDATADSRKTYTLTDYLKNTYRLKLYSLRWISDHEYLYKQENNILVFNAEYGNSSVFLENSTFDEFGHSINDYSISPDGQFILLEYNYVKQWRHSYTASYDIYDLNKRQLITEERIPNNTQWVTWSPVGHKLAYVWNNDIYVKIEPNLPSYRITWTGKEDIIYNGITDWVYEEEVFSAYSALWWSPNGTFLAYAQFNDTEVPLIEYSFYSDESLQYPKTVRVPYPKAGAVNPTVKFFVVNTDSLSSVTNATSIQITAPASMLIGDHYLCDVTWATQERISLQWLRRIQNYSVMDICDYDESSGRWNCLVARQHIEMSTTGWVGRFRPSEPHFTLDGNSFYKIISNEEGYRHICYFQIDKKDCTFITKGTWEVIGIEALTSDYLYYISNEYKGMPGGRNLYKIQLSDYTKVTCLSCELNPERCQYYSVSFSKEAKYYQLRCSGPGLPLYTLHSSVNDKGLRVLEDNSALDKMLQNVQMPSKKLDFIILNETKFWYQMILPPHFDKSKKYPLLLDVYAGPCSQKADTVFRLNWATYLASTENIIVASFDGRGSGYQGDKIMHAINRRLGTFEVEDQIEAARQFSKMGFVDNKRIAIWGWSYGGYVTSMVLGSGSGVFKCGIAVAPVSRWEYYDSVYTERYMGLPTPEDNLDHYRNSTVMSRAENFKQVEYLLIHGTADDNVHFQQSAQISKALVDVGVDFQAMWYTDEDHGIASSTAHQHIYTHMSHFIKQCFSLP
Sequence of Cathepsin E (Homo sapiens) (P14091 whole entry): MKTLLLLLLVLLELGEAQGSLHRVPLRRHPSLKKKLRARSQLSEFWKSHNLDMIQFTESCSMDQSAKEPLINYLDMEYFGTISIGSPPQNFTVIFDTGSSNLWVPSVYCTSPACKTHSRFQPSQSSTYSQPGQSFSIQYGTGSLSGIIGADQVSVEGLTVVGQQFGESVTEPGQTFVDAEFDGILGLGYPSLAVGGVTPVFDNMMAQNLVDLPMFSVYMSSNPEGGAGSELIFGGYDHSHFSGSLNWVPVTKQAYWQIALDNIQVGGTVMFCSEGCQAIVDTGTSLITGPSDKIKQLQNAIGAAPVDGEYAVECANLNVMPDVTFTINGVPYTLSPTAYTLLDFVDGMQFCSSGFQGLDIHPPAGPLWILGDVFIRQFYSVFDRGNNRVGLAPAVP
Sequence of Chymase (P23946 whole entry): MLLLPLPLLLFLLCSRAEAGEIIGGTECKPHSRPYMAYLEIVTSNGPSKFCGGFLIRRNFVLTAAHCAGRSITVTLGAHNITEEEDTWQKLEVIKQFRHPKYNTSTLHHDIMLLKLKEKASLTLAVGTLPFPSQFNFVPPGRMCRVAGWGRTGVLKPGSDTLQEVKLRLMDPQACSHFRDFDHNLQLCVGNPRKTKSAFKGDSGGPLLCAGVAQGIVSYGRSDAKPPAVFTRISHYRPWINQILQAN
Sequence of Chymase (Homo sapiens) (P23946 whole entry): as above
Sequence of Cathepsin Z (Homo sapiens) (Q9UBR2 whole entry): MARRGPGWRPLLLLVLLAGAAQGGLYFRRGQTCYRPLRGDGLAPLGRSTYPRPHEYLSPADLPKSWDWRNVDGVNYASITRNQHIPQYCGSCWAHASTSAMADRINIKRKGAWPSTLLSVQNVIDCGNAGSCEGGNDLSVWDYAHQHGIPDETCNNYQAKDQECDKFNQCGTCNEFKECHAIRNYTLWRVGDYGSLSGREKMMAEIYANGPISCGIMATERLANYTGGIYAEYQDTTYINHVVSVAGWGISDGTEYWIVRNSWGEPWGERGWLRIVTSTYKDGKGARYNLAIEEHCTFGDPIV
Sequence of Macrophage metalloelastase (Homo sapiens) (P39900 106-470 limits assumed): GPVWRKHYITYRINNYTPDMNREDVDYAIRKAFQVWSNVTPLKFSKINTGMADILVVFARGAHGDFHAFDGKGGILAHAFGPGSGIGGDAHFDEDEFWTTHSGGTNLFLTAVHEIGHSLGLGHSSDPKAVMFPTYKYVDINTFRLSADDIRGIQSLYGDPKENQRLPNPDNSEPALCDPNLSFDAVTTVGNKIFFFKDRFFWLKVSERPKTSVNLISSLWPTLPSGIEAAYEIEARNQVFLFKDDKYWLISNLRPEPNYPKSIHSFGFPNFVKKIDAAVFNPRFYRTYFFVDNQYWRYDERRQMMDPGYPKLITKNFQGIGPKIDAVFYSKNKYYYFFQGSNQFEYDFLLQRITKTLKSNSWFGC

As for `C/C=C1\NC(=O)[C@@H](NC(=O)[C@@H](NC(=O)[C@@H](COS(=O)(=O)[O-])OC)C(C)C)[C@@H](C)OC(=O)[C@H]([C@H](C)CC)NC(=O)[C@H](Cc2ccccc2)N(C)C(=O)[C@H](Cc2ccccc2)N2C(=O)[C@H](CC[C@H]2O)NC1=O.[Na+]` [Symplostatin 5], the Activity in assay [1] worked out at 50%; in assay [2], 100%; in assay [3], 100%; in [4] it was 100%; in assay [5], 100%; in assay [6], 100%. Also, the Activity in [10], in assay [11], in assay [12], in [13], in [14] and in assay [15] was 100% throughout. Besides, the Activity in assay [16], in assay [17] and in assay [18] was 100% each time. This molecule had a negative-log IC50 (pIC50) in [7] of 6.1. The 50% inhibitory concentration (IC50) in [8] and in assay [9] was under 10 µM in each case. Besides, the inhibition result in assay [19] was “Active”.

(Values after ChEMBL document CHEMBL2331221, “Potent elastase inhibitors from cyanobacteria: structural basis and mechanisms mediating cytoprotective and anti-inflammatory effects in bronchial epithelial cells” (J Med Chem, 2013).)
